Redox H2O2 prof = compounds producing H2O2 with reducing agent – biochemical, NIH compound library profiling, artefact control for MLSCN library redox annotation, primary screen | DTT-dependent redox cycling H2O2, phenol red/HRP absorbance; 100% = 100 µM peroxide control, 0% = buffer | activation, % at 10 µM | actives 0.03% (n = 200,000) | AID 878, 2007;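 active = activation of at least 50% relative to the plate's high and low controls in the primary single-dose screen; inactive = activation below 50%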;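 note: compound incubated with DTT at 0.8 mM final as the reducing agent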
SUMO HTRF inh = inhibitors of in vitro SUMOylation cascade, primary screen, biochemical, HTRF, uHTS | SUMO-conjugating enzyme UBC9 (Homo sapiens), P63279 | HTRF SUMOylation assay, SAE1/SAE2 + UBC9 | inhibition, % at 35 µM | actives 0.36% (n = 290,000) | AID 2006, 2009; in the data active = inhibition above about 50%, passing the limit was not always enough
Target sequence (P63279 whole entry, looked up): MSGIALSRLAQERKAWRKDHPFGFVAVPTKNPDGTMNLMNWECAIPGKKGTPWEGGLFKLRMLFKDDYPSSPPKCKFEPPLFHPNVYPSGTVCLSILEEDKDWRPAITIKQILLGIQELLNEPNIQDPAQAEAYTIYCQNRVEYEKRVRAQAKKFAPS
Apaf-1 inh = inhibitors of human Apaf-1 apoptosome, primary screen, biochemical, DEVD-Rh110 fluorescence, uHTS; reconstituted apoptosome caspase-3 activity; inhibition, % at 20 µM; actives 0.71% (n = 330,000); AID 489030, 2010; active = inhibition of at least 40% at 20 µM
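Assay system: Apoptosome proteins | Medium: pH 7.5 Hepes buffer with CHAPS, BSA, DTT | Also added: Cytochrome c and DEVD-Rh110 substrate | Times: 30 min plus 50 min, RT | Detection: Rhodamine 110 fluorescence at Ex 480/Em 540 nm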
HKDC1 inh = HKDC1 hexokinase inhibitors, primary screen, biochemical, fluorescence, uHTS | actives 0.16% (n = 340,000) | inhibition, % at 20 µM | Q2TB90 | recombinant HKDC1, G6PDH/diaphorase resazurin coupled fluorescence;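 active = inhibition above about 35% when tested at 20 µM, limit read from the data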
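Assay system: recombinant HKDC1 hexokinase; detection: coupled resazurin fluorescence, excitation 525 nm, emission 613 nm; benchmarks: DMSO-plus-enzyme-mix negative control, buffer-substituted positive control; compound dosing: single 20 µM dose; schedule: 90 min at room temperature in dark; also added: glucose plus 1 mM ATP as hexokinase substrates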
GSTO1 counter = inhibitors of recombinant GSTO1, primary screen, counter-screen for RBBP9 inhibitor project, biochemical, fluorescence polarization | Glutathione S-transferase omega-1 (Homo sapiens), P78417 | activity-based probe fluorescence polarization | inhibition, % at 5.96 µM | actives 1.1% (n = 300,000);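 active = inhibition above the campaign mean inhibition plus 3 SD, cut at about 35% in these data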
Target sequence (P78417 whole entry, looked up): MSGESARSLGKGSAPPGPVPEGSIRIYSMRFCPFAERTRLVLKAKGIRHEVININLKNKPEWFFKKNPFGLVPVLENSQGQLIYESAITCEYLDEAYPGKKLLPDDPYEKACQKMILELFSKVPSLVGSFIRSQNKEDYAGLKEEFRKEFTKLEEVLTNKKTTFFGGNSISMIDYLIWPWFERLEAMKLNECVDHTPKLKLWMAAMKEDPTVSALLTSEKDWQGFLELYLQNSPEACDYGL
Apaf-1 inh conf2 = Apaf-1 inhibitors, single-dose retest, confirmation, biochemical, fluorescence, DEVD-Rh110, 20 µM. shares compounds with Apaf-1 inh. inhibition, % at 20 µM. reconstituted apoptosome, caspase-3 DEVD-Rh110 fluorescence. actives 25% (n = 1,800);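 active = mean inhibition of at least 40% at 20 µM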
Rh110 interf inh = Rh110 fluorescence interference by putative Apaf-1 inhibitors, confirmation, artefact control for Apaf-1 inhibitor project, biochemical, 20 µM | activation (fluorescence interference), % at 20 µM | AID 504615, 2011 | shares compounds with Apaf-1 inh | quenched caspase reaction | 1,800 tested, under 10 active;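 active = signal rise of 40% or more at 20 µM, treated as a fluorescence artifact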
Fluor interf inh = fluorescence interference of Apaf-1 inhibitor hits, dose response, artefact control for Apaf-1 inhibitor project; IC50, µM; shares compounds with Apaf-1 inh; fluorescence interference counterscreen, Apaf-1 assay format; 460 tested, under 10 active; call rule not given here
A number is an active result; – = inactive; · = not tested or not shown. The list is not random: actives were taken first. Their share in the collection is about 1.4%.

SMILES | Redox H2O2 prof | SUMO HTRF inh | Apaf-1 inh | HKDC1 inh | GSTO1 counter | Apaf-1 inh conf2 | Rh110 interf inh | others
O=C(Nc1ccc(OC(F)F)c(Cl)c1)[C@@H]1CCCN1C(=O)c1cccs1 | – | – | 92.3 | – | – | – | –
Cc1ccc(S(=O)(=O)N2CCN(CC(=O)N/N=C/c3ccc(C)o3)CC2)cc1 | – | – | – | – | – | · | ·
Cn1cnc(S(=O)(=O)Nc2ccccc2N2CCOCC2)c1 | · | – | – | – | – | · | ·
Cc1ccc2oc(C(=O)NC3CCS(=O)(=O)C3)cc(=O)c2c1 (configuration not stated) | · | · | – | – | – | · | ·
O=C(CN1C(=O)NC2(CCCC2)C1=O)OCCOc1ccc(Cl)cc1 | · | · | – | – | – | · | ·
O=C(CSc1nnc(-c2cccs2)n1C1CC1)NC1CCS(=O)(=O)C1 (configuration not stated) | · | · | – | – | · | · | ·
Cc1ccc(C(=O)N/N=C/c2ccc(-c3ccccc3[N+](=O)[O-])o2)cn1 | – | – | 75.0 | – | 36.6 | – | –
COc1ccccc1N1CCN(C(=O)c2ccc3c(Cl)c4c(nc3c2)CCCC4)CC1 | – | – | 41 | – | – | – | –
CCOc1ccc2nc(N(CCCN(C)C)C(=O)c3ccc(S(=O)(=O)N4CCCC4)cc3)sc2c1 | · | – | – | – | – | · | ·
NC(N)=N/N=C/c1ccc(OCc2ccccc2)c(OCc2ccccc2)c1 | · | – | 61 | – | – | 42 | – | Fluor interf inh=–
CCOC(=O)c1sc2nc[nH]c(=O)c2c1C | – | – | – | – | – | · | ·
O=C(c1ccc(Cn2c(=O)[nH]c3ccccc3c2=O)cc1)N1CCN(c2ccc(Cl)cc2)CC1 | – | – | 41.4 | – | – | – | –
O=C(CNC(=O)c1ccc(Cl)cc1Cl)OCN1C(=O)c2ccccc2C1=O | · | · | – | – | – | · | ·
COc1ccc(OC)c(C2=NOC(C(=O)Nc3ccc4c(c3)OCCO4)C2)c1 (configuration not stated) | · | – | 41.7 | – | – | – | –
Cc1ccccc1NC(=O)C1CCN(C(=O)N2CCOc3ccccc32)CC1 | · | – | – | – | – | · | ·
CCCCNc1c(-c2ccc(SC3CCCCC3)cc2)nc2cnccn12 | · | · | 42 | – | · | – | –
Cc1ccc2c(c1)C(=O)C(=O)N2Cc1ccc(Cl)cc1 | · | · | 40 | – | · | – | –
CC(C)C[C@H](NC(=O)c1nc[nH]c1C(=O)N[C@@H](CCCCN)C(=O)OC(C)(C)C)C(=O)OC(C)(C)C | · | · | 43 | – | · | – | –
Nc1ccc2nc(-c3ccccc3)c(-c3ccccc3)nc2c1 | · | – | 65 | – | – | – | –
Cc1cc(NC(=O)CSCC(=O)Nc2ccc(C)c(C)c2)no1 | · | · | 54 | – | · | – | –
COc1ccc(C(CNC(=O)c2ccc(C)o2)N2CCOCC2)cc1 (configuration not stated) | · | · | – | – | – | · | ·
